Data from article PMC6054565 (ACS chemical biology, 2018).

Key:
Assay in all cases: chemiluminescence
Format in all cases: binding
[1] = molecular target: TcYcgR; conditions: read-out: KD^a; 50 nM protein; 50 mM HEPES pH 7.2, 100 mM KCl, 10 mM DTT, 0.1% BSA; 28 °C
How it was run: (§1)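 Purified from E. coli co-expressing the c-di-GMP phosphodiesterase PdeH. Biosensor (YcgR domain inserted at the 91/92 site of split RLuc8) at 50 nM with c-di-GMP in 100 µL, equilibrated ≥10 min at 28 °C. Injected 20 µL of 60 µM coelenterazine-h in 50 mM HEPES pH 7.2, 100 mM KCl, 300 mM ascorbate. Total luminescence integrated 10 s after a 3 s delay.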

[2] = molecular target: TbYcgR; conditions: read-out: KD^a; 50 nM protein; 50 mM HEPES pH 7.2, 100 mM KCl, 10 mM DTT, 0.1% BSA; 28 °C
How it was run: as §1

[3] = molecular target: T1, EcYcgR (Escherichia coli, UniProt P76010)
T1 sequence (P76010 1-244): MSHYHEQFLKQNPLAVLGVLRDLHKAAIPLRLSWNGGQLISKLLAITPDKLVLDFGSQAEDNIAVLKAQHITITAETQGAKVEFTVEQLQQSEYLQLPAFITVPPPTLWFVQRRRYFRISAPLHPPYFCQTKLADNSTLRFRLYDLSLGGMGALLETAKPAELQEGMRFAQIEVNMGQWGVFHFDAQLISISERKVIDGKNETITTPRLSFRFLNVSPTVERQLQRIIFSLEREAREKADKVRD
How it was run: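 Then 20 µL of 60 µM coelenterazine-h (in HEPES/KCl/300 mM ascorbate, equilibrated at RT for at least 30 min) was injected. Total luminescence was integrated for 10 s after a 3 s delay at 28 °C.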

[4] = molecular target: TmYcgR; conditions: read-out: KD^a; 50 nM protein; 50 mM HEPES pH 7.2, 100 mM KCl, 10 mM DTT, 0.1% BSA; 28 °C
How it was run: as §1

[5] = molecular target: ToYcgR; conditions: read-out: KD^a; 50 nM protein; 50 mM HEPES pH 7.2, 100 mM KCl, 10 mM DTT, 0.1% BSA; 28 °C
How it was run: as §1

[6] = molecular target: BtYcgR; conditions: read-out: KD^a; 50 nM protein; 50 mM HEPES pH 7.2, 100 mM KCl, 10 mM DTT, 0.1% BSA; 28 °C
How it was run: as §1

[7] = molecular target: TuYcgR; conditions: read-out: KD^a; 50 nM protein; 50 mM HEPES pH 7.2, 100 mM KCl, 10 mM DTT, 0.1% BSA; 28 °C
How it was run: as §1

[8] = molecular target: CpYcgR; conditions: read-out: KD^a; 50 nM protein; 50 mM HEPES pH 7.2, 100 mM KCl, 10 mM DTT, 0.1% BSA; 28 °C
How it was run: as §1

[9] = molecular target: PtYcgR; conditions: read-out: KD^a; 50 nM protein; 50 mM HEPES pH 7.2, 100 mM KCl, 10 mM DTT, 0.1% BSA; 28 °C
How it was run: as §1

[10] = molecular target: CbYcgR; conditions: read-out: KD^a; 50 nM protein; 50 mM HEPES pH 7.2, 100 mM KCl, 10 mM DTT, 0.1% BSA; 28 °C
How it was run: as §1

[11] = molecular target: BvYcgR; conditions: read-out: KD^a; 50 nM protein; 50 mM HEPES pH 7.2, 100 mM KCl, 10 mM DTT, 0.1% BSA; 28 °C
How it was run: as §1

[12] = molecular target: DnYcgR; conditions: read-out: KD^a; 50 nM protein; 50 mM HEPES pH 7.2, 100 mM KCl, 10 mM DTT, 0.1% BSA; 28 °C
How it was run: as §1

Nc1nc2c(ncn2[C@@H]2O[C@@H]3COP(=O)(O)O[C@H]4[C@@H](O)[C@H](n5cnc6c(=O)[nH]c(N)nc65)O[C@@H]4COP(=O)(O)O[C@H]3[C@H]2O)c(=O)[nH]1 [c-di-GMP]
Kd [1]: 59 ± 2 nM | Kd [2]: < 50 nM | Kd [3]: 354 ± 18 nM | Kd [4]: < 50 nM | Kd [5]: 379 ± 23 nM | Kd [6]: 286 ± 17 nM | Kd [7]: < 50 nM | Kd [8]: < 50 nM | Kd [9]: < 50 nM | Kd [10]: < 50 nM | Kd [11]: 105 ± 2 nM | Kd [12]: 303 ± 15 nM
